According to ChEMBL document CHEMBL5046307 (ACS Med Chem Lett, 2022):

Legend:
[1] = Inhibition of human electron transport chain complex 1 in human NCI-H1299 cells assessed as reduction in cellular ATP level measured after 24 hrs by CellTiter-Glo assay; format: cell-based; conditions: Homo sapiens, NCI-H1299, 24 h
Summary of the method: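 ATP-dependent luciferase luminescence read in H1299 cells, first without (M1) and then after adding the complex II substrate succinate (M2), to separate complex I block from downstream respiratory-chain inhibition or uncoupling.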

[2] = Lipophilicity, logD of compound; conditions: octanol/water

Compound	IC50 [1] [µM]	logD [2]
Fc1ccc2cc(-c3csc(C4CCN(Cc5nc6ccccc6[nH]5)CC4)n3)oc2c1	0.5	3.5
CC(c1nc2ccccc2[nH]1)N1CCC(c2nc(-c3cc4ccccc4o3)cs2)CC1 (racemic)	0.4	3.7
c1ccc2oc(-c3csc(C4CCN(Cc5cn6ncccc6n5)CC4)n3)cc2c1	0.3	3.1
CCc1nccc(NC(=O)CN2CCC(c3nc(-c4cc5ccccc5o4)cs3)CC2)c1Cl	0.102	–
Fc1cnc2nc(CN3CCC(c4nc(-c5cc6ccccc6o5)cs4)CC3)[nH]c2c1	0.3	3.1
CCn1c(CN2CCC(c3nc(-c4cc5ccccc5o4)cs3)CC2)nc2ccccc21	> 30	3.4
O=C(CN1CCC(c2nc(-c3cc4ccccc4o3)cs2)CC1)Nc1cncs1	0.155	–
O=C(CN1CCC(c2nc(-c3cc4ccccc4o3)cs2)CC1)Nc1cccc(C(F)(F)F)c1	3.28	–
Cc1ccnc2nc(CN3CCC(c4nc(-c5cc6ccccc6o5)cs4)CC3)[nH]c12	0.3	3
c1ccc2oc(-c3csc(C4CCN(Cc5nc6ccccc6[nH]5)CC4)n3)cc2c1	0.2	3.4
c1ccc2oc(-c3csc(C4CCN(Cc5cn6ccncc6n5)CC4)n3)cc2c1	0.39	2.7
c1ccc2oc(-c3csc(C4CCN(Cc5cn6cccnc6n5)CC4)n3)cc2c1	0.73	2.5
CC(C)(c1nc2ccccc2[nH]1)N1CCC(c2nc(-c3cc4ccccc4o3)cs2)CC1	3	3.8
O=C(CN1CCC(c2nc(-c3cc4ccccc4o3)cs2)CC1)Nc1ccccc1F	3.24	–
c1ccc2oc(-c3csc(C4CCN(Cc5nc6ccccc6s5)CC4)n3)cc2c1	1.76	5.6
c1coc(-c2csc(C3CCN(Cc4nc5ccccc5[nH]4)CC3)n2)c1	> 30	2.6
N#Cc1ccc2oc(-c3csc(C4CCN(Cc5nc6ccccc6[nH]5)CC4)n3)cc2c1	2	3

Compound	IC50 [1] [µM]	logD [2]
c1ccc(-c2csc(C3CCN(Cc4nc5ccccc5[nH]4)CC3)n2)cc1	10	3
c1ccc2oc(-c3csc(C4CCN(Cc5ncc[nH]5)CC4)n3)cc2c1	4	2.6
c1ccc2[nH]c(CN3CCC(c4nc(-c5nc6ccccc6s5)cs4)CC3)nc2c1	0.71	3.1
Cc1ccc2[nH]c(CN3CCC(c4nc(-c5cc6ccccc6o5)cs4)CC3)nc2n1	0.3	3
O=C(CN1CCC(c2nc(-c3cc4ccccc4o3)cs2)CC1)Nc1cccc(F)c1	0.42	–
c1ccc2oc(-c3csc(C4CCN(Cc5cn6ccccc6n5)CC4)n3)cc2c1	0.34	2.9
Cn1c(-c2csc(C3CCN(Cc4nc5ccccc5[nH]4)CC3)n2)nc2ccccc21	20	2.5
c1ccc2[nH]c(CN3CCC(c4nc(-c5cc6ncccc6o5)cs4)CC3)nc2c1	0.77	2.4
O=C(CN1CCC(c2nc(-c3cc4ccccc4o3)cs2)CC1)Nc1ccncc1	0.07	–
N#Cc1ccc2nc(CN3CCC(c4nc(-c5cc6ccccc6o5)cs4)CC3)[nH]c2c1	0.86	3.4
O=C(c1nc2ccccc2[nH]1)N1CCC(c2nc(-c3cc4ccccc4o3)cs2)CC1	3	4.3
c1ccc2oc(-c3csc(C4CCN(Cc5nc6ccccc6o5)CC4)n3)cc2c1	1.72	4.6
O=C(CN1CCC(c2nc(-c3cc4ccccc4o3)cs2)CC1)Nc1ccccc1	0.882	–
Cn1c(CN2CCC(c3nc(-c4cc5ccccc5o4)cs3)CC2)nc2ccccc21	0.7	4.3
c1ccc(-c2c[nH]c(CN3CCC(c4nc(-c5cc6ccccc6o5)cs4)CC3)n2)cc1	0.86	3.7
c1ccc2oc(-c3csc(C4CCN(Cc5nc6ncncc6[nH]5)CC4)n3)cc2c1	0.08	2.6
